Test results reported in ChEMBL document CHEMBL1136869, “2-Cyclohexylcarbonylbenzimidazoles as potent, orally available and brain-penetrable opioid receptor-like 1 (ORL1) antagonists” (Bioorg Med Chem Lett, 2009).
Calls of active or inactive are those of the source. No cut-off for these calls is given here.

Legend:
[1] = Distribution coefficient, log D at pH 7.4 by shake flask method; type: physicochemical; conditions: octanol/water
[2] = biological target: Voltage-gated inwardly rectifying potassium channel KCNH2 (Homo sapiens, UniProt Q12809); assay: Displacement of [35S]MK499 from human ERG expressed in HEK293 cells
Chain of Voltage-gated inwardly rectifying potassium channel KCNH2 (Q12809 whole entry): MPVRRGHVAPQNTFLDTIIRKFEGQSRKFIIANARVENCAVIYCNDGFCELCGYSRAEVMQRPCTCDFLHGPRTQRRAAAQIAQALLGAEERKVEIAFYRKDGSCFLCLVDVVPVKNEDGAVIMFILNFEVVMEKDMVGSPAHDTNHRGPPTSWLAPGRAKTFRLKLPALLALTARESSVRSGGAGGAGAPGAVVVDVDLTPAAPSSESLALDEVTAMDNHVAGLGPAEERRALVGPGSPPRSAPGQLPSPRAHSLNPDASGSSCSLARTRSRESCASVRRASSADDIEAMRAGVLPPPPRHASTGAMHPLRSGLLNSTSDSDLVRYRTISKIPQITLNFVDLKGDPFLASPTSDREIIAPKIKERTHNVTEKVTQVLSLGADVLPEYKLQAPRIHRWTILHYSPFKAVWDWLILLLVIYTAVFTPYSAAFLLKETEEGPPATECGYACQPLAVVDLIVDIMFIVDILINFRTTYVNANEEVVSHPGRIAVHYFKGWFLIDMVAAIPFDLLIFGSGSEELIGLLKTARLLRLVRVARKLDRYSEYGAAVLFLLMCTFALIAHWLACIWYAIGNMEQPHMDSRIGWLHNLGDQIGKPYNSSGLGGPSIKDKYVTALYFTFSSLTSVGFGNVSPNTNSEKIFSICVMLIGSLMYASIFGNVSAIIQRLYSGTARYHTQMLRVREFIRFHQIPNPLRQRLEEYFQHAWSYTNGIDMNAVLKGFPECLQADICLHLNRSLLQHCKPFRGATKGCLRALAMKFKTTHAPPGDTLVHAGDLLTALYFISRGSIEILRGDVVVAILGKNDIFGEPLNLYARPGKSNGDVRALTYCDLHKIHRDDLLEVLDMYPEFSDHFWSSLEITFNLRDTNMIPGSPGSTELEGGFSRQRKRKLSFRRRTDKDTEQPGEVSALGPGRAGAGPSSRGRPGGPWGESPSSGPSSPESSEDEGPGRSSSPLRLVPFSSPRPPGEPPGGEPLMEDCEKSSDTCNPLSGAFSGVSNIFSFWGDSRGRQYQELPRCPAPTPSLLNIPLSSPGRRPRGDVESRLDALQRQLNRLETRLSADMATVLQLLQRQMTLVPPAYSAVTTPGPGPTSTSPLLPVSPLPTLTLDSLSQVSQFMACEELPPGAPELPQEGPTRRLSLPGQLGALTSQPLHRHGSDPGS

[3] = Metabolic stability in human liver microsomes assessed as parent compound remaining at 1 uM after 30 mins; type: ADME, Microsome; conditions: read-out: Stability
Nociceptin receptor [4] = biological target: T1, Nociceptin receptor (Homo sapiens, UniProt P41146); assay: Antagonist activity against ORL1 receptor by [S35]GTPgammaS binding; type: functional
T1 sequence (P41146 whole entry): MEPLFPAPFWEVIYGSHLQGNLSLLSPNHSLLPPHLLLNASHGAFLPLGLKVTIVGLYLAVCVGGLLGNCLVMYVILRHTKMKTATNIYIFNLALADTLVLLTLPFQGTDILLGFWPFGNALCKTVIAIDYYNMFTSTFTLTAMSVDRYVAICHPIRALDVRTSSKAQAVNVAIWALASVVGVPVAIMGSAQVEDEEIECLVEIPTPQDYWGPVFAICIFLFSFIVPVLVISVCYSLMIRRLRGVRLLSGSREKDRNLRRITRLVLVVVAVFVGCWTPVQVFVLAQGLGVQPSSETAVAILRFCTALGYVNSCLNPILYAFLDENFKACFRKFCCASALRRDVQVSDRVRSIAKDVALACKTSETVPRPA

Nociceptin receptor [5] = biological target: T1, Nociceptin receptor; assay: Displacement of [125I]Tyr14-NC/OFQ from ORL1 receptor
[6] = Drug level in mouse plasma at 30 mg/kg, po after 1 hr; type: ADME, organism-based; parameters: dose 30 mg/kg, route oral
[7] = Ratio of drug level in mouse brain to plasma at 30 mg/kg, po after 1 hr; type: ADME, organism-based; parameters: dose 30 mg/kg, route oral
Brain [8] = assay: Drug level in mouse brain at 30 mg/kg, po after 1 hr; type: ADME, organism-based; parameters: dose 30 mg/kg, route oral; conditions: in vivo
Brain [9] = assay: Drug level in mouse brain at 3 mg/kg, sc after 30 mins; type: ADME, organism-based; parameters: dose 3 mg/kg, route subcutaneous; conditions: in vivo, 0.5 h
Mu-type opioid receptor = Mu-type opioid receptor (Homo sapiens, UniProt P35372); assay: Displacement of [3H]diprenorphin from human mu opioid receptor expressed in CHO cells; type: cell-based
Chain of Mu-type opioid receptor (P35372 whole entry): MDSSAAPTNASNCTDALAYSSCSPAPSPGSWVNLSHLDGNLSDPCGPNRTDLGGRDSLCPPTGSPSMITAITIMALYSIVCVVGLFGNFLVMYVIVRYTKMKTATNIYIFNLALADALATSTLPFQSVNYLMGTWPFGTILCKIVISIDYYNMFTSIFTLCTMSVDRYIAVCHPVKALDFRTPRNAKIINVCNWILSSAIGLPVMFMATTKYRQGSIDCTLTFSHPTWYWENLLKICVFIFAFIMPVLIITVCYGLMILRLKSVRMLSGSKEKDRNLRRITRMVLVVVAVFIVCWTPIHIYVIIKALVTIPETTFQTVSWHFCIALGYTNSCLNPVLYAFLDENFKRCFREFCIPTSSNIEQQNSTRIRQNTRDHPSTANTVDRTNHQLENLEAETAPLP
Method in brief: (§1)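 Radioligand displacement in CHO cells stably expressing cloned human opioid receptors: [3H]diprenorphin for mu and [3H]U69593 for kappa. IC50 values were reported.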

[10] = Clearance in rat at 3 mg/kg, po and 1 mg/kg, iv; type: ADME, organism-based; conditions: in vivo
[11] = Cmax in dog at 10 mg/kg, iv; type: ADME, organism-based, Canis lupus familiaris; parameters: dose 10 mg/kg, route intravenous; conditions: in vivo
[12] = biological target: Cannabinoid receptor 2 (Homo sapiens) (UniProt P34972); assay: Inhibition of CB2 receptor at 10 uM
Chain of Cannabinoid receptor 2 (Homo sapiens) (P34972 whole entry): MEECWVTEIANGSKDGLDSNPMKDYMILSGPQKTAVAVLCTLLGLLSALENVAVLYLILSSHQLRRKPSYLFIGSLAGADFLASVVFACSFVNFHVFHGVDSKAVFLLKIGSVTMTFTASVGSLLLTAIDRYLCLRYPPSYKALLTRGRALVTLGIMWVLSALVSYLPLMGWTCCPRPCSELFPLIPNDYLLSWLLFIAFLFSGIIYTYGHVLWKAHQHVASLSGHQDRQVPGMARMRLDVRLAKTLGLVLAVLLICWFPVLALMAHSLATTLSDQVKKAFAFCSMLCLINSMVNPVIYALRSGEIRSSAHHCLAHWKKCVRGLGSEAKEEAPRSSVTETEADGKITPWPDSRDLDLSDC

[13] = Half life in rat at 3 mg/kg, po and 1 mg/kg, iv; type: ADME, organism-based; conditions: in vivo
[14] = biological target: T2, High affinity choline transporter 1 (Homo sapiens) (UniProt Q9GZV3); assay: Inhibition of choline transporter at 10 uM
T2 sequence (whole entry): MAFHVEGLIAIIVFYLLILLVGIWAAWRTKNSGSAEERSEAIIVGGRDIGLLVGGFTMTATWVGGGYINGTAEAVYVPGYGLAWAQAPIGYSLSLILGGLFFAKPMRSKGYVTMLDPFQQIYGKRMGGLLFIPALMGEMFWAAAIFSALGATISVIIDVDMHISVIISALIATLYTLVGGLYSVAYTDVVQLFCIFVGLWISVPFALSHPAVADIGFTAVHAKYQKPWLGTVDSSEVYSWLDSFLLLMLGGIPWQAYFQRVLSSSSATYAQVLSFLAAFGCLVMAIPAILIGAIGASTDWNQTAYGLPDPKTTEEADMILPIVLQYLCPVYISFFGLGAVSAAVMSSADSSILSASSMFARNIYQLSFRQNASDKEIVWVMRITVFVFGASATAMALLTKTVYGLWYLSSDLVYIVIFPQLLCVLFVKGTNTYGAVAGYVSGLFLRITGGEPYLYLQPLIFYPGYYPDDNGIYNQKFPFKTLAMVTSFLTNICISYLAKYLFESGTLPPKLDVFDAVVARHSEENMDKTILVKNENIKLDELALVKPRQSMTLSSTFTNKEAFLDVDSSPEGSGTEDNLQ

[15] = Ratio of drug level in brain to plasma of mouse at 3 mg/kg, sc after 30 mins; type: ADME, organism-based; parameters: dose 3 mg/kg, route subcutaneous
Method in brief: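 Mice dosed subcutaneously at 3 mg/kg; brain and plasma sampled 30 min after dosing. Brain level measured as nmol/g tissue alongside plasma concentration; value is the brain-to-plasma (b/p) ratio of these two levels.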

[16] = biological target: Delta-type opioid receptor (Homo sapiens, UniProt P41143); assay: Displacement of [3H]naltrindole from human delta opioid receptor expressed in CHO cells
Chain of Delta-type opioid receptor (P41143 whole entry): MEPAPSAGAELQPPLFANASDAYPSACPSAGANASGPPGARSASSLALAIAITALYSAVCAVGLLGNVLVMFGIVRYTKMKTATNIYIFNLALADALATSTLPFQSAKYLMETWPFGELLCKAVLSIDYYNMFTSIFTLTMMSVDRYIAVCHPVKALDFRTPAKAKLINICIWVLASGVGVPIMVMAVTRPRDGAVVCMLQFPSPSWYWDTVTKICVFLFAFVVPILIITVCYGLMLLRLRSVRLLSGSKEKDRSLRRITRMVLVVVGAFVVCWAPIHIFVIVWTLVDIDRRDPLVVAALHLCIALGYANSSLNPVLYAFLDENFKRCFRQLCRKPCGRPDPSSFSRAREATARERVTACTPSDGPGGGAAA

[17] = Clearance in dog at 3 mg/kg, po and 1 mg/kg, iv; type: ADME, organism-based, Canis lupus familiaris; conditions: in vivo
[18] = Oral bioavailability in dog at 3 mg/kg; type: ADME, organism-based, Canis lupus familiaris; conditions: in vivo
[19] = biological target: T3, Alpha-1D adrenergic receptor (Homo sapiens) (UniProt P25100); assay: Inhibition of adrenergic Alpha-1D receptor at 10 uM
T3 sequence (whole entry): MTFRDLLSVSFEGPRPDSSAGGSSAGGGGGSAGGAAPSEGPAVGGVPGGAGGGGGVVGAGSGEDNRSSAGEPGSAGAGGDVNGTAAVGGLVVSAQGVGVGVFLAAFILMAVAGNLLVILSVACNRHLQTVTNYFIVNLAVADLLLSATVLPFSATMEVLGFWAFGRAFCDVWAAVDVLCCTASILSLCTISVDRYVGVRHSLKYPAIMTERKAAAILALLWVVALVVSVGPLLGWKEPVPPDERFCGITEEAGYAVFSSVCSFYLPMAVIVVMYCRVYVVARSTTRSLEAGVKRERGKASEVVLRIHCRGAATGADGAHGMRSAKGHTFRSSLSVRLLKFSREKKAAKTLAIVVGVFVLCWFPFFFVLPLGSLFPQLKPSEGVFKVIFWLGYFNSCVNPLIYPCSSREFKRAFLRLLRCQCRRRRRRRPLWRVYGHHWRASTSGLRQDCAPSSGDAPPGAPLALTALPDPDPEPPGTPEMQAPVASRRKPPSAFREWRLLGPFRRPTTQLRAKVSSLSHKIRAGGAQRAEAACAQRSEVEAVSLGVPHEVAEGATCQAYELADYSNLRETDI

[20] = Inhibition of adrenergic alpha1 receptor at 10 uM
[21] = biological target: Histamine H3 receptor (Homo sapiens) (UniProt Q9Y5N1); assay: Inhibition of histamine H3 receptor at 10 uM
Chain of Histamine H3 receptor (Homo sapiens) (Q9Y5N1 whole entry): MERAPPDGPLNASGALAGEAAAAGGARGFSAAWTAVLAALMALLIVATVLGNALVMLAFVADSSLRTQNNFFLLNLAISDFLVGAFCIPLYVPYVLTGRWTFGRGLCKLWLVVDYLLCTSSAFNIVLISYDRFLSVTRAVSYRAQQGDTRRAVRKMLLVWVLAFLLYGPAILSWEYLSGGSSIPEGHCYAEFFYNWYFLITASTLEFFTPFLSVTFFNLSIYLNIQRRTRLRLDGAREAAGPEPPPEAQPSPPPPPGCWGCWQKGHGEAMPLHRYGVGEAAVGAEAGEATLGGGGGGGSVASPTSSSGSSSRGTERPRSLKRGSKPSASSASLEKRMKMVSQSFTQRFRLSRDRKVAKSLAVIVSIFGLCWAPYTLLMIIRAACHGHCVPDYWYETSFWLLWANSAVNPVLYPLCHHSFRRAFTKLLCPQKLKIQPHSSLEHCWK

Rattus norvegicus = assay: Antihyperalgesic activity in rat assessed as inhibition of carrageenan-induced hyperalgesia at 30 mg/kg, sc after 1 hr; type: functional, organism-based; parameters: dose 30 mg/kg
Method in brief: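 Rats received carrageenin (0.15 ml, 3%) by intraplantar injection 3 h before testing. Compound was given sc, and testing followed 1 h later. Responses to a noxious mechanical stimulus were scored, with significance set at P < 0.05.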

[22] = Clearance in monkey at 3 mg/kg, po and 1 mg/kg, iv; type: ADME, organism-based, Macaca mulatta; conditions: rhesus monkey, in vivo
[23] = Oral bioavailability in monkey at 3 mg/kg; type: ADME, organism-based, Macaca mulatta; conditions: rhesus monkey, in vivo
[24] = Half life in monkey at 3 mg/kg, po and 1 mg/kg, iv; type: ADME, organism-based, Macaca mulatta; conditions: rhesus monkey, in vivo
[25] = Oral bioavailability in rat at 3 mg/kg; type: ADME, organism-based; conditions: in vivo
[26] = Half life in dog at 3 mg/kg, po and 1 mg/kg, iv; type: ADME, organism-based, Canis lupus familiaris; conditions: in vivo
Canis familiaris = assay: Toxic effect in anesthetized dog assessed as incidence of cardiovascular events at 10 mg/kg, iv; type: toxicity, organism-based, Canis lupus familiaris; parameters: dose 10 mg/kg, route intravenous; conditions: in vivo
[27] = Plasma concentration in mouse at 3 mg/kg, sc after 30 mins; type: ADME, organism-based; parameters: dose 3 mg/kg, route subcutaneous
[28] = biological target: Kappa-type opioid receptor (Homo sapiens, UniProt P41145); assay: Displacement of [3H]U69593 from human kappa opioid receptor expressed in CHO cells; type: cell-based; method in brief: as §1
Chain of Kappa-type opioid receptor (P41145 whole entry): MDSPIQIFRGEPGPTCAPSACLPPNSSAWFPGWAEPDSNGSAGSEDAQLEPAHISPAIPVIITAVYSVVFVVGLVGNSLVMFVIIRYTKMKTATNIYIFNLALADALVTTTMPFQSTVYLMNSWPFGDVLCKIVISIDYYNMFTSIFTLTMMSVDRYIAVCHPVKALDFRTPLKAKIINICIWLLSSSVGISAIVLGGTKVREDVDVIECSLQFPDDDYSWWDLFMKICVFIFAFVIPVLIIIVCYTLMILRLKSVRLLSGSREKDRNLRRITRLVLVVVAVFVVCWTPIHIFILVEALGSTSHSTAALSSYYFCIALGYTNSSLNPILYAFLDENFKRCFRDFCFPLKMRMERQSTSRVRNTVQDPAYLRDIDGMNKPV

CCN1CCN(c2cc3[nH]c(C(=O)[C@]4(C)CC[C@@H](NC(=O)OC)CC4)nc3cc2Cl)CC1
logD [1]: 3.7 | IC50 [2]: 4900 nM | remaining at 0.5 h, 1 µM [3]: 74% | IC50 (Nociceptin receptor [4]): 7.5 nM | IC50 (Nociceptin receptor [5]): 5.7 nM

CCN1CCN(c2cc3[nH]c(S[C@]4(C)CC[C@@H](NC(=O)OC)CC4)nc3cc2Cl)CC1
concentration at 1 h [6]: 22.2 µM | Kp at 1 h [7]: 0.05 | Drug uptake (Brain [8]): 1.11 nmol/g

CCN1CCN(c2cc3[nH]c(C(=O)[C@]4(C)CC[C@](C)(O)CC4)nc3cc2Cl)CC1
IC50 [2]: 3100 nM | IC50 (Nociceptin receptor [5]): 27 nM

CCN1CCN(c2cc3[nH]c(C(=O)[C@]4(CC)CC[C@@](C)(O)CC4)nc3cc2Cl)CC1
logD [1]: 3.6 | remaining at 0.5 h, 1 µM [3]: 57% | IC50 (Nociceptin receptor [4]): 2.4 nM | IC50 (Nociceptin receptor [5]): 0.8 nM

CCN1CCN(c2cc3[nH]c(C(=O)[C@]4(C)CC[C@@](C)(O)CC4)nc3cc2Cl)CC1
logD [1]: 3.1 | Drug uptake (Brain [9]): 2.21 nmol/g | IC50 (Mu-type opioid receptor): > 10000 nM | clearance [10]: 77 mL/min/kg | Cmax [11]: 10.7 µM | inhibition [12]: 73% | half-life [13]: 0.62 h | inhibition [14]: 62% | Kp at 0.5 h [15]: 2.02 | IC50 [16]: > 10000 nM | clearance [17]: 34 mL/min/kg | bioavailability [18]: 38% | inhibition [19]: 74% | inhibition [20]: 72% | inhibition [21]: 50% | Activity (Rattus norvegicus): Active | clearance [22]: 22 mL/min/kg | bioavailability [23]: 8% | half-life [24]: 4 h | IC50 [2]: 20000 nM | bioavailability [25]: 15% | remaining at 0.5 h, 1 µM [3]: 82% | half-life [26]: 3.5 h | IC50 (Nociceptin receptor [4]): 1.3 nM | Activity (Canis familiaris): Non-toxic | concentration at 0.5 h [27]: 1.08 µM | IC50 [28]: 1400 nM

CCN1CCN(c2cc3[nH]c(C(=O)C4(C)CCC(=O)CC4)nc3cc2Cl)CC1
logD [1]: 3 | IC50 [2]: 8500 nM | IC50 (Nociceptin receptor [4]): 38 nM | IC50 (Nociceptin receptor [5]): 9.9 nM

CCN1CCN(c2cc3[nH]c(S[C@]4(C)CC[C@@H](N(C)C(C)=O)CC4)nc3cc2Cl)CC1
concentration at 1 h [6]: 4.56 µM | Kp at 1 h [7]: 0.09 | Drug uptake (Brain [8]): 0.38 nmol/g

CCN1CCN(c2cc3[nH]c(C(=O)[C@]4(C)CC[C@@H](NC(=O)OC)CC4)nc3cc2C)CC1
logD [1]: 3.1 | IC50 [2]: 3000 nM | remaining at 0.5 h, 1 µM [3]: 71% | IC50 (Nociceptin receptor [4]): 5.3 nM | IC50 (Nociceptin receptor [5]): 2 nM
